Screens from PubChem.
In the library only some 11% were active in any assay of this set; here they are far more common.
mHtt clearance = mutant huntingtin protein clearance; HeLa Exon1htt(103Q)mCFP, aggregate imaging; zero = plate's median compound well; inhibition, % at 1.5 µM; 0.42% of 47,000 active; AID 853;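 active = inhibition of aggregate fluorescence above about 70%, also judged a hit by eye on the cell image, limit read from the data, passing the limit was not always enough; inconclusive = no rule stated for this call; inactive = not judged a hit on image review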;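 also: cells exposed to compound for three days before fixation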
M1 antag = M1 muscarinic receptor (rat) antagonism. P08482. CHO-M1 cells, Fluo-4 calcium, ACh EC80 antagonist mode; hits give low values. B-score at 10 µM. 3.4% of 64,000 active;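 active = calcium fluorescence response, raw or row-and-column corrected B-score, differing from the plate sample mean either way at a set confidence level, mostly lower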
Target sequence (P08482 whole entry, looked up): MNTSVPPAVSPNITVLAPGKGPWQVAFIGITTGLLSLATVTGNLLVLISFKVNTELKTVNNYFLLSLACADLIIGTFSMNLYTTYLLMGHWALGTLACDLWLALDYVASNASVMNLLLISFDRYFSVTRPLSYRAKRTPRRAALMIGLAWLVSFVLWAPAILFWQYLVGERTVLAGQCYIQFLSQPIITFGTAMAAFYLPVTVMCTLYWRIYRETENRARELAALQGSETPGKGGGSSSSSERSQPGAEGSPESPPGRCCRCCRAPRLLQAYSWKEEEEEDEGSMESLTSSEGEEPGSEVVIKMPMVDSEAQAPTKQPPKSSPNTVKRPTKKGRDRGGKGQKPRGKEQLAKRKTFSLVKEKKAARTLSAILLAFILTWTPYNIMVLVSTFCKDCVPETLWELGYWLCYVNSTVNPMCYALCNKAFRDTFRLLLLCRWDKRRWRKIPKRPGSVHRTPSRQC
D1 mod = D1 dopamine receptor (human) allosteric modulation; B-score at 10 µM; 5.9% of 58,000 active; HEK293 D1, CRE-luciferase, dopamine EC30 potentiation; actives deviate in either direction; P21728;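 active = luminescence count or its row- and column-corrected plate score outside the 99.7% band of the plate's sample wells, on either side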
SF-1 act = SF-1 (human) activation | activation, % at 10 µM | 1.9% of 65,000 active | CHO-K1 Gal4-SF-1 LBD luciferase reporter; % increase over DMSO SF-1-specific signal | AID 522 | Q13285;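 active = activation above the mean activation of all tested compounds plus 3 SD, cut at about 50% in these data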
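Test system: transient Gal4-SF-1 LBD reporter, CHO-K1; Amount: 4,000 CHO-K1 cells per well; Doses: 10 µM only; Timing: compound exposure 20 h at 37 °C; Signal: luciferase light emission; Read-out basis: percent activation relative to DMSO median and mock-transfected background; Control set: DMSO negative control and −SF1 background wells; Replicates: one test per compound.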
M1 agonist = M1 muscarinic receptor agonism. 3% of 64,000 active. CHO-M1 cells, Fluo-4 calcium fluorescence, agonist mode; hits give high values. B-score at 10 µM. AID 626;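 active = fluorescence rise, raw or as B-score row- and column-corrected plate score, outside the 99.7% band of its plate's samples, either direction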
RORa activator = activates the human nuclear receptor RORA | CHO-K1 Gal4-RORA LBD luciferase reporter, luminescence; percent increase over mock-subtracted basal signal | activation, % at 10 µM | 1.5% of 65,000 active | AID 560;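 active = activation above the mean of all tested compounds plus 3 SD, cut at about 49% in these data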
D1 PAM confirm = confirmation of human D1 dopamine receptor allosteric modulators; luminescence at 10 µM; HEK293 D1 CRE-luciferase, dopamine EC30 potentiation; hits give high values; 88% of 2,200 active; shares compounds with D1 mod;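 active = luminescence in either of two replicates above the same-plate mean plus 3 SD of the low-dose dopamine control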
D1 no dopamine = activates D1 CRE-luciferase signal without dopamine present | shares compounds with D1 mod | HEK293 D1 CRE-luciferase, luminescence, no dopamine; hits give high values | luminescence at 10 µM | 0.8% of 1,900 active | AID 646; in the data active = luminescence above about 3900
Isoprot counter = counter-screen for D1 modulators: isoproterenol response in HEK293 cells. 63% of 2,200 active. shares compounds with D1 mod. calls only at 10 µM. AID 647. HEK293 D1 CRE-luciferase, isoproterenol EC30 counter-screen;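 active = luminescence in either replicate above plate mean of wells with a partly effective reference agonist dose plus 3 SD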;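 also: isoproterenol raises cAMP through native beta-adrenoceptor Gs so signal bypasses D1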
Large screens that a line does not name were inactive (follow-up assays come after a bar, where shown).

COCCn1c(COc2cccc(OC)c2)nnc1SCC(=O)N1CCOCC1	none (no result: mHtt clearance)
CCOC(=O)c1cnc(-n2nc(C)cc2C)nc1Nc1cccc(C(=O)O)c1	D1 mod 4.3 | D1 PAM confirm 9100 | D1 no dopamine inactive | Isoprot counter inactive
COC(=O)c1cccc(C(=O)Nc2ccc(C)cc2Br)n1	none
CSc1ccccc1-n1nnnc1SCc1ccccc1	D1 mod 3.8 | D1 PAM confirm 7588 | Isoprot counter inactive
C=CCNC(=O)C1CC(c2cccc(OC)c2)=NO1 (stereo unspecified)	D1 mod 4.4 | D1 PAM confirm 7068 | D1 no dopamine inactive | Isoprot counter inactive
CC(C)CCCC(C)NS(=O)(=O)Cc1ccccc1 (stereo unspecified)	none (no result: M1 antag, D1 mod, SF-1 act, M1 agonist, RORa activator)
O=C(CSc1nc2ccccc2c(=O)[nH]1)Nc1ccc(S(=O)(=O)N2CCCC2)cc1	none
COc1ccc(-c2oc3ncnc(NCCN4CCOCC4)c3c2-c2ccc(OC)cc2)cc1	none
CCOC(=O)c1c(NC(=O)c2ccco2)n(C2CCCCC2)c2nc3ccccc3nc12	none (no result: M1 antag, D1 mod, SF-1 act, M1 agonist, RORa activator)
CCOc1cc2[nH]c(=O)n(Cc3cccc(OC)c3)c(=O)c2cc1OCC	D1 mod 17 | D1 PAM confirm 22168 | D1 no dopamine inactive | Isoprot counter active
CCOC(=O)c1[nH]c(CSc2nnc(-c3ccc(OC)cc3)o2)c(C(=O)OCC)c1C	D1 mod 4.8 (no result: mHtt clearance) | D1 PAM confirm 13216 | D1 no dopamine inactive | Isoprot counter active
C/C(Cl)=C/Cn1c(SCc2ccc(Cl)cc2)nc2c1c(=O)[nH]c(=O)n2C	D1 mod 8.8 | D1 PAM confirm 10156 | D1 no dopamine inactive | Isoprot counter active
Cc1cnn(-c2nc(-c3cccs3)cc(C(F)(F)F)n2)c1	D1 mod 15 (no result: mHtt clearance, M1 antag, M1 agonist) | D1 PAM confirm 14404 | Isoprot counter active
CN1CCN(Cc2nc3c(c(=O)n(C)c(=O)n3C)n2Cc2ccccc2Cl)CC1	none (no result: mHtt clearance)
COc1ccc(/C=N/n2c(SC)nnc2-c2ccccc2)cc1C	D1 mod 16 (no result: mHtt clearance) | D1 PAM confirm 23520 | D1 no dopamine inactive | Isoprot counter active
CNc1nc(NC)nc(-n2c(C(F)(F)F)nc3ccccc32)n1	mHtt clearance inconclusive, D1 mod 8 | D1 PAM confirm 18112 | D1 no dopamine inactive | Isoprot counter active
CCOC(=O)c1c(-c2ccsc2)csc1N	D1 mod 7.5 (no result: mHtt clearance) | D1 PAM confirm 8708 | D1 no dopamine inactive | Isoprot counter inactive
OC(CN1C2=NCCN2c2ccccc21)c1ccccc1 (stereo unspecified)	none
CCOC(=O)c1[nH]c2ccccc2c1N=CN(CC)CC	none (no result: D1 mod)
CCOC(=O)C(C)Sc1nc2c(c(=O)[nH]c(=O)n2C)n1C/C=C(/C)Cl (stereo unspecified)	D1 mod 9.3 | D1 PAM confirm 12104 | D1 no dopamine inactive | Isoprot counter active
COC(=O)c1c(NC(=O)c2ccco2)sc(C(=O)N2CCCC2)c1C	D1 mod 6.9 (no result: M1 antag, M1 agonist) | D1 PAM confirm 12140 | Isoprot counter active
CC(C)Sc1nc2sc3c(c2c2nnc(SCC(=O)NCc4ccco4)n12)CCCC3	none
COC(=O)CN1C2(C#N)CCCCC2CC2CCCCC21C#N (stereo unspecified)	none (no result: D1 mod)
COC(=O)c1c(NC(=O)Cc2cccs2)sc(C(=O)NC2CCCCC2)c1C	none (no result: M1 antag, D1 mod, SF-1 act, M1 agonist, RORa activator)
CCn1c(N2CCN(C(=O)C34CC5CC(CC(C5)C3)C4)CC2)nc2ccccc21	none (no result: mHtt clearance)
CCOCCCNCC(=O)Nc1ccccc1N1CCOCC1	none (no result: M1 antag, M1 agonist)
Cc1ccc(C)c(S(=O)(=O)Nc2ccc3scnc3c2)c1	none
Cn1c(NC(=O)c2ccc(Cl)cc2Cl)cc(=O)n(C)c1=O	D1 mod 4.5 (no result: mHtt clearance) | D1 PAM confirm 8676 | D1 no dopamine inactive | Isoprot counter active
CCC(NC(C)C)C(O)c1ccc(O)c2[nH]c(=O)ccc12 (stereo unspecified)	D1 mod 14 (no result: mHtt clearance) | D1 PAM confirm 8644 | D1 no dopamine 3980 | Isoprot counter active
CCCCc1[nH]nc2c1C1(C(=O)N(CC)c3ccccc31)C(C#N)=C(N)O2 (stereo unspecified)	D1 mod 16 | D1 PAM confirm 13864 | D1 no dopamine inactive | Isoprot counter active
COc1ccc(C(=O)NCc2cn3c(C)csc3n2)cc1OC	D1 mod 8.3 (no result: mHtt clearance) | D1 PAM confirm 15440 | D1 no dopamine inactive | Isoprot counter active
CCn1nnc(-c2ccccc2NC(=O)c2cc(OC)c(OC)c(OC)c2)n1	D1 mod 5.5 (no result: mHtt clearance) | D1 PAM confirm 16052 | D1 no dopamine inactive | Isoprot counter active
CCCCCCOC(=O)C(C#N)c1nc2ccccc2nc1N1CCOCC1 (stereo unspecified)	none (no result: mHtt clearance)
N#CCCCCN1c2cccc3cccc(c23)S1(=O)=O	none (no result: mHtt clearance)
c1csc(Cc2nn3c(-c4n[nH]c5c4CCC5)nnc3s2)c1	D1 mod 3.4 (no result: mHtt clearance) | D1 PAM confirm 8576 | D1 no dopamine inactive | Isoprot counter active
CCn1c(SCc2cccnc2)nc2c1c(=O)n(C)c(=O)n2C	D1 mod 5 | D1 PAM confirm 5832 | D1 no dopamine inactive | Isoprot counter inactive
CNC[C@H](O)c1cccc(O)c1	D1 mod 17 (no result: mHtt clearance, RORa activator) | D1 PAM confirm 11024 | D1 no dopamine 5672 | Isoprot counter active
CCCN1CCC(N2CCN(c3cccc(C(F)(F)F)c3)CC2)CC1	none
COCCN1CN(S(=O)(=O)c2ccccc2)c2nc3ccccc3nc21	D1 mod 6.6 | D1 PAM confirm 9164 | D1 no dopamine inactive | Isoprot counter active
COc1ccc(C)cc1S(=O)(=O)N1CCCCC1	none
O=c1cc(C23CC4CC(CC(C4)C2)C3)[nH][nH]1	none
C=CCOC(=O)C1=C(C)NC(=O)NC1c1cn(-c2ccccc2)nc1-c1cccs1 (stereo unspecified)	none
CCn1c(Cn2nnc(-c3ccccc3)n2)nnc1SCc1ccc(Cl)c(Cl)c1	none (no result: D1 mod)
Cc1nc(Cc2nnc(SCc3nc(N)nc(Nc4ccccc4C)n3)o2)cs1	none (no result: mHtt clearance)
O=C(NCc1ccccc1)N1CCC(c2nc3ccccc3[nH]2)CC1	none
O=C(CSc1nnnn1-c1ccc2c(c1)OCO2)NCc1ccccc1	none
O=C(NC1CCCCC1)c1cnn2c(C(F)(F)F)cc(-c3ccco3)nc12	D1 mod 5.3 (no result: mHtt clearance) | D1 PAM confirm 6744 | D1 no dopamine inactive | Isoprot counter active
CCN(c1ccccc1)S(=O)(=O)c1cnc[nH]1	none (no result: mHtt clearance)
COc1ccc(CC(=O)Nc2cccc(-c3nnc(-c4ccc(C)cc4)o3)c2)cc1OC	none (no result: mHtt clearance)
